The values below come from ChEMBL document CHEMBL4402582, “Garcinoic Acid Is a Natural and Selective Agonist of Pregnane X Receptor” (J Med Chem, 2020).

A word on the Kd: it is the concentration at which binding is half-saturated. Low values mean tighter binding, high ones weaker binding. By EC50 is commonly meant the concentration giving half of the maximal effect.

Active and inactive are the calls of the source. The calls are words filed in the database; no cut-off is given here.

Series [1] addresses T1, Nuclear receptor subfamily 1 group I member 2 (Homo sapiens, UniProt O75469).
T1 sequence (O75469 whole entry): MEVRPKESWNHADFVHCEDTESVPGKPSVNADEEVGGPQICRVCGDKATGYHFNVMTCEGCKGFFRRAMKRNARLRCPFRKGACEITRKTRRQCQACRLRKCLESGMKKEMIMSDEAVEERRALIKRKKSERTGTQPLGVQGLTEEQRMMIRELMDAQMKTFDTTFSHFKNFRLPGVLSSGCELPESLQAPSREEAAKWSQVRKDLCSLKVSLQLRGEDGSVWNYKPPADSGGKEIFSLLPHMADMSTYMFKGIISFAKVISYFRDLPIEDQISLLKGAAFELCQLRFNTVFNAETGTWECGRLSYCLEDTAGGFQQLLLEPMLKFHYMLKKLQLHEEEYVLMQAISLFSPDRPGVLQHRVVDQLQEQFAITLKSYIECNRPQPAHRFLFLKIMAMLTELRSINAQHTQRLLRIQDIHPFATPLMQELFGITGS
Kind of series: Binding affinity to His-tagged PXR-LBD (unknown origin) expressed in Escherichia coli BL21 Gold by ITC analysis. Put shortly: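 ITC at 37 °C in 25 mM HEPES pH 7.5, 150 mM NaCl, 8% v/v DMSO final. His-tagged PXR-LBD (tag not removed, gel-filtration purified) at 3 μM in cell; ligand at 60 μM in syringe, injected in 10 μL aliquots.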
(In general: Isothermal titration calorimetry measures the heat released or taken up as one component is titrated into another.)

A short description of series [2]: Toxicity in C57BL/6 mouse assessed as effect on animal behavior at <=25 mg dosed as oral gavage as single bolus and measured after 24 hrs relative to control. The note with it: in vivo. The format is organism-based. In short, it runs like this: (§1)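 Male C57BL/6 mice, 6–7 weeks old, three per group. Single oral gavage bolus of 5, 10, 25, 50 or 100 mg in olive oil vehicle. Observed at 24 h for mortality, gross appearance and behavior, then post-mortem examination of liver and main organs.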

The test system of another series is HepG2. Kind of series: Effect on alpha-tocopherol level in human HepG2 cells at 25 uM. It is filed as functional, cell-based.
Series [3] concerns the target T1, Nuclear receptor subfamily 1 group I member 2. Kind of series: Agonist activity at PXR in human HepaRG cells assessed as reversion of PXR binding at 10 uM incubated for 24 hrs by immunoblot analysis. The format is cell-based.
The test system of series [4] is Mus musculus. Kind of series: Induction of PXR protein expression in C57BL/6 mouse hepatic parenchyma assessed as induction of localization of PXR protein at hepatocytes around lobular midzonal area at 25 mg dosed as oral gavage as single bolus and measured after 24 hrs by IHC analysis relative to control. It is filed as functional, organism-based. In short, it runs like this: (§2)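 Male C57BL/6 mice, 6–7 weeks old, three per group. Single oral gavage bolus (5–25 mg) in olive oil; vehicle controls; killed at 24 h. Liver and gut formalin-fixed, paraffin-embedded; 4 μm sections stained with H&E. PXR IHC with polyclonal antibody at 1:200 on an automated stainer with polymer detection.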

Series [5] addresses T1, Nuclear receptor subfamily 1 group I member 2. The series can be described thus: Agonist activity at PXR in human HepaRG cells assessed as increase in CYP3A4 protein expression at 1 to 25 uM incubated for 24 hrs by immunoblot analysis. The format is cell-based. Background: In western blotting, separated proteins are transferred to a membrane and probed.
The target is the same in series [6]. The series can be described thus: Agonist activity at PXR in human HepG2 cells transfected with PXR siRNA assessed as induction of CYP3A4 expression at 10 to 50 uM incubated for 24 hrs. The following applies: hepg2, 24 h. The format is cell-based. In short, it runs like this: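 HepG2 cells reverse-transfected with PXR siRNA using lipofectamine RNAiMAX; after 24 h silencing, treated with compound for a further 24 h. PXR and CYP3A4 transcription responses measured.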

Series [7] has the same target. The series can be described thus: Agonist activity at PXR in human HepG2 cells assessed as stimulation of CYP450-mediated alpha-tocopherol metabolites efflux at 25 uM. The format is cell-based. The following applies: hepg2, 25 µM.
Series [8] has the same target. The series can be described thus: Agonist activity at PXR in human HT29 cells assessed as increase in PXR protein expression at 1 to 25 uM incubated for 24 hrs by immunoblot analysis. The format is cell-based.
Series [9] shares this target. The series can be described thus: Agonist activity at PXR in human HepG2 cells assessed as increase in CYP3A4 protein expression at 1 to 25 uM incubated for 24 hrs by immunoblot analysis. It is filed as cell-based. The following applies: hepg2, 24 h. In short, it runs like this: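 HepG2 cells, passages 2–10, treated 24 h with 1 and 25 μM. Lysates sonicated on ice; 20 μg protein run on 10–12% SDS-PAGE and immunoblotted with anti-PXR or anti-CYP3A4. Bands normalized to housekeeping protein and expressed relative to control (=1).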

The subject of series [10] is Mus musculus. Kind of series: Induction of PXR protein expression in C57BL/6 mouse intestine assessed as induction of localization of PXR protein at villous epithelium at 5 to 25 mg dosed as oral gavage as single bolus and measured after 24 hrs by IHC analysis relative to control. The format is functional, organism-based. Put shortly: as §2
Series [11] addresses T1, Nuclear receptor subfamily 1 group I member 2. The series can be described thus: Agonist activity at PXR in human HepaRG cells assessed as reversion of PXR antagonist sulforaphane-induced suppression of CYP3A4 expression at 10 uM incubated for 24 hrs by immunoblot analysis. It is filed as cell-based.
Series [12] shares this target. The series can be described thus: Agonist activity at PXR in human HepG2 cells assessed as stimulation of CYP450-mediated alpha-tocopherol metabolites production at 25 uM. The note with it: hepg2, 25 µM. The format is cell-based.
The target is the same in series [13]. The series can be described thus: Agonist activity at His-tagged PXR-LBD/SRC-1p (unknown origin) expressed in Escherichia coli BL21(DE3) at 10 uM by coactivator recruitment based Alpha-screen assay. For orientation: Alpha assays give light when donor and acceptor beads are brought close together.
For series [14] the target is unchanged. Kind of series: Agonist activity at PXR in human HepG2 cells assessed as increase in CYP3A4 mRNA expression at 1 to 25 uM incubated for 24 hrs. The note with it: hepg2, 24 h.
The nature of series [15]: Toxicity in C57BL/6 mouse assessed as mortality at 50 mg dosed as oral gavage as single bolus and measured after 24 hrs relative to control. The note with it: in vivo, read-out: Activity. The format is organism-based. In short, it runs like this:
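Male C57BL/6 wild-type mice aged 6–7 weeks, 3 per group. Single bolus by oral gavage in an olive-oil vehicle, with vehicle-only controls and dose groups of 5, 10, 25, 50 and 100 mg. Animals were checked 24 h after dosing by gross appearance and behaviour, then killed, and liver and main organs were examined post-mortem.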

The target in series [16] is T1, Nuclear receptor subfamily 1 group I member 2. The series can be described thus: Agonist activity at His-tagged PXR-LBD/SRC-1p (unknown origin) expressed in Escherichia coli BL21(DE3) by coactivator recruitment based Alpha-screen assay. The note with it: read-out: EC50.
The target in series [17] is T2, PXR (Nuclear receptor subfamily 1 group I member 2) (Homo sapiens, UniProt O75469).
T2 sequence (O75469 whole entry): T1 sequence (O75469 whole entry)
The series can be described thus: Agonist activity at His-tagged PXR-LBD/SRC-1p (unknown origin) expressed in Escherichia coli BL21(DE3) by coactivator recruitment based Alpha-screen assay relative to T0901317. The note with it: read-out: Efficacy.

Series [18] concerns the target T1, Nuclear receptor subfamily 1 group I member 2. The series can be described thus: Agonist activity at PXR in human HepG2 cells assessed as increase in MDR1 mRNA expression at 1 to 50 uM incubated for 24 hrs. It is filed as cell-based. The note with it: hepg2, 24 h. In short, it runs like this:
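HepG2 cells exposed to 1–50 μM. MDR1 mRNA measured after RNA extraction and cDNA synthesis.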

Series [19] has as its system Mus musculus. Kind of series: Induction of PXR protein expression in C57BL/6 mouse intestine assessed as induction of localization of PXR protein at glandular epithelium of crypts at base of mucosa epithelium at 5 to 25 mg dosed as oral gavage as single bolus and measured after 24 hrs by IHC analysis relative to control. It is filed as functional, organism-based. Put shortly: as §2

Series [20] can be described thus: Toxicity in C57BL/6 mouse assessed as effect on gross appearance at <=25 mg dosed as oral gavage as single bolus and measured after 24 hrs relative to control. The note with it: in vivo. It is filed as organism-based. In short, it runs like this:
as §1

`C/C(=C\CC/C(C)=C/CC[C@]1(C)CCc2cc(O)cc(C)c2O1)CC/C=C(\C)C(=O)O` displayed a Kd in series [1] of 330 nM. Besides, the Activity result in series [2] was “Non-Toxic”; in series [3], “Active”; in series [5], “Active”; in series [6], “Not Active”; in [7], “Active”; in series [8], “Active”. For the same compound, the Activity result in series [9] is “Dose-dependent effect”; in [11], “Active”; in series [12], “Active”; in series [13], “Active”; in series [14], “Dose-dependent effect”; in series [18] it was “Dose-dependent effect”. The Activity result in series [20] is “Non-Toxic”. Besides, the outcome with HepG2 was inactive. Moreover, the result with Mus musculus [4], in the series with Mus musculus [10] and in the series with Mus musculus [19] was Active. Moreover, in [15], the mortality at 24 h turned out to be 33%. In addition, the EC50 in [16] was determined as 1300 nM. Besides, the Emax in [17] was found to be 103%.
